In the library only some 2% were active in any assay of this set; here they are far more common.
GSTO1 inh: counter-screen for RBBP9 inhibitors: inhibitors of human GSTO1; 300,000 compounds, 1.1% hits; recombinant GSTO1, activity-based probe fluorescence polarization; inhibition, % at 5.96 µM; AID 1974; P78417;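 active = inhibition above the campaign mean inhibition plus 3 SD, cut at about 35% in these data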;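 note: 0% = GSTO1-1 with DMSO and 100% = wells lacking GSTO1-1 enzyme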
Apaf1 inhib: inhibitors of human Apaf-1 apoptosome. O14727. AID 489030. inhibition, % at 20 µM. reconstituted apoptosome caspase-3 activity, DEVD-Rh110 fluorescence. 330,000 compounds, 0.71% hits; active = inhibition of at least 40% at 20 µM;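 note: plate controls were DMSO wells for no effect and DEVD-CHO caspase inhibitor wells for full effect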
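Material: cell-free apoptosome with Apaf-1, procaspase-3 and caspase-9; Buffer or medium: Hepes pH 7.5 with detergent and BSA; Reagent: cytochrome c trigger plus (Z-DEVD)2-Rh110 caspase-3 substrate; Times: compound with Apaf-1, dATP, procaspase-3 30 min, then 50 min reaction, room temperature; Technique: Rh110 fluorescence intensity.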
UCH37 DUB inh: human UCH37 deubiquitinating enzyme inhibition | inhibition, % (no concentration beside the values) | Q9Y5K5 | 330,000 compounds, 0.33% hits | purified proteasome/UCH37, Ub-AMC cleavage fluorescence;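 active = mean inhibition over replicate wells above about 20%, limit read from the data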;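 note: 0% = compound-free wells with enzyme and 100% = wells lacking proteasome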
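Material: human UCH37 enzyme supplied as purified proteasome complex. Measure: % inhibition of Ub-AMC cleavage fluorescence. Medium: pH 7.4 Tris-HCl (50 mM) with ovalbumin, ATP-MgCl2, DTT. Times: 30 min preincubation with enzyme, 25 min cleavage at room temperature. Detection: AMC fluorescence intensity at 355/460 nm.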
PAD4 inh: blocks human protein arginine deiminase 4. Q9UM07. recombinant PAD4, RCA probe fluorescence polarization. inhibition, % at 6.36 µM. 330,000 compounds, 0.41% hits. AID 485272;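 active = percent inhibition above a cutoff equal to the mean of all tested compounds plus 3 SD, cut at about 15% in these data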;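 note: 0% = PAD4 with RCA probe and DMSO and 100% = probe without PAD4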
PP5 inh: blocks human protein phosphatase 5 activity; AID 1987; P53041; purified PP5c, OMFP substrate fluorescence; inhibition, % at 6.7 µM; 320,000 compounds, 0.18% hits;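 active = inhibition above the campaign's mean inhibition across all tested compounds plus 3 SD, cut at about 9.5% in these data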;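 note: 0% = DMSO only and 100% = 100 µM cantharidin control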
CTSL1 counter: counter-screen for PFM18AAP inhibitors: inhibitors of F. hepatica cathepsin L1; recombinant F. hepatica cathepsin L1, Z-Leu-Arg-MCA fluorescence; inhibition, % at 5.96 µM; 300,000 compounds, 0.49% hits; AID 1906;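 active = inhibition above the mean of all tested compounds plus 3 SD, set per screening campaign, cut at about 17% in these data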;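 note: 0% = plate median of test compound wells and 100% = 1 µM Z-Phe-Ala-diazomethylketone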
PAD4 FP conf: PAD4 (human) inhibition, confirmed; inhibition, % at 6.36 µM; recombinant PAD4, RCA probe fluorescence polarization; 1,200 compounds, 28% hits; shares compounds with PAD4 inh;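 active = mean inhibition across replicates above the hit cutoff set by the earlier primary screen, cut at about 15% in these data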;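 note: inhibitors block active-site labeling by the probe so polarization falls; 0% = PAD4 with probe and DMSO and 100% = probe without PAD4 enzyme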
Starred values were filed as active, the others as inactive; i = inactive; · = no result given.

SMILES | GSTO1 inh | Apaf1 inhib | UCH37 DUB inh | PAD4 inh | PP5 inh | CTSL1 counter | PAD4 FP conf
CCn1c(=NC(=O)CSC(C)=O)sc2cc(F)ccc21 | -13 | 3 | 5 | 16* | -6 | -11 | 4
C=CCc1cccc(C=NNC(=O)C(C)Nc2cccc(C)c2)c1O (configuration not stated) | · | · | 2 | · | · | · | ·
Fc1ccccc1C1CC(c2ccco2)=Nc2ccccc2S1 (configuration not stated) | -1 | -4 | 1 | 19* | 0 | 0 | 4
Cc1cccc(NC(=S)NC(=NS(=O)(=O)c2ccccc2)c2ccccc2)c1 | · | · | 4 | · | · | · | ·
COc1ccc(Br)cc1C=NNc1cccc(C(=O)O)c1 | · | · | 4 | · | · | · | ·
CCOc1ccccc1-c1cc(C(=O)NN=Cc2cccnc2)c2ccccc2n1 | · | · | 3 | · | · | · | ·
N=C(N)SCP(=O)(c1ccccc1)c1ccccc1 | -7 | -17 | 5 | 17* | 3 | 7 | 15*
CCN1C(=O)c2cccc3c(N)ccc(c23)C1=O | 11 | 6 | · | 27* | -11 | 4 | 26*
COc1ccc(O)c(C=Nc2nc3ccccc3n2C)c1 | · | · | 4 | · | · | · | ·
CCN(CC)CCN(C(=O)c1ccc2ncsc2c1)c1nc2cc3c(cc2s1)OCO3 | -3 | 7 | 2 | 22* | 4 | 2 | 5
CCCCOc1ccccc1NC(=O)CC1Nc2ccccc2NC1=O (configuration not stated) | -11 | -7 | -1 | 23* | 0 | 0 | -4
O=C1c2cc(CO)cc(O)c2C(=O)c2c(O[C@@H]3OC(CO)[C@@H](O)[C@@H](O)[C@@H]3O)cccc21 (some centres not stated) | 7 | -4 | 3 | 1 | 5 | -1 | ·
O=C(c1ccc(Cl)c(S(=O)(=O)N2CCOCC2)c1)N1CCCC1 | 3 | 6 | 1 | 16* | -1 | 9 | 1
Cc1ccc(-c2nc3sc(C#N)c(N)n3c(=O)c2C#N)cc1 | 36* | 8 | 9 | 62* | -5 | 11 | -4
O=C(NN=Cc1cccnc1)c1ccc(NC(=O)c2ccc(F)cc2)cc1 | · | · | 1 | · | · | · | ·
CC1(C)c2ccccc2N2CCC(=O)NC21/C=C/c1ccco1 (configuration not stated) | 4 | 16 | 3 | 17* | 2 | 2 | -3
COc1cccc(/C=N/NC(=S)Nc2cccc(S(=O)(=O)N(C)C)c2)c1 | -3 | 10 | · | -9 | 6 | -2 | ·
COC(=O)c1c(Cl)c2n3ccccc3c(C)c(-c3ccccc3)c-2c1C(=O)OC | 29 | 16 | 4 | 16* | 5 | 2 | 6
Clc1ccc(C[n+]2csc3ccccc32)cc1 | -4 | · | 6 | 19* | 3 | -7 | 34*
NC(=S)N=Nc1c(O)[nH]c2ccccc12 | 2 | -11 | 11 | -3 | -1 | 2 | ·
CCOC(=O)c1nn(-c2ccccc2)c(=O)c2c(NC(C)=O)scc12 | 6 | -7 | -18 | -1 | -1 | 4 | ·
O=C(CNC(=O)c1ccco1)NCC(=O)OC(C(=O)c1ccccc1)c1ccc(Cl)cc1 (configuration not stated) | -2 | 9 | 1 | -2 | 1 | -4 | ·
Cc1ccc(NC(=O)CS(=O)CC(=O)Nc2ccccc2-c2ccc(C)o2)cc1 (configuration not stated) | 31 | 11 | · | 17* | 2 | 5 | 1
CCc1cc(SC#N)cc(CC)c1NC(=O)CCl | 71* | -3 | 6 | 16* | 2 | 7 | -4
Cc1ccc2nc(NC(=O)CSc3nncc(=O)n3N)sc2c1 | 10 | -12 | 3 | 19* | 4 | -2 | 8
SMILES | GSTO1 inh | Apaf1 inhib | UCH37 DUB inh | PAD4 inh | PP5 inh | CTSL1 counter | PAD4 FP conf
CCOC(=O)NN=Cc1ccc(F)cc1F | · | · | -1 | · | · | · | ·
CCNc1cc(O)ccc1C | · | 9 | · | 122* | 4 | · | 53*
CN(C(=O)c1ccc(NC(=O)Cc2cccc([N+](=O)[O-])c2)cc1)C1CC1 | · | -4 | 6 | 35* | 1 | · | 4
COc1ccc(S(=O)(=O)N(C(C)=O)c2ccc3oc(=O)sc3c2)cc1 | 32 | 5 | 1 | 22* | 1 | -2 | 7
CCOC(=O)C(=NNc1ccc(OC)cc1)N1CCCc2ccccc21 | · | · | 6 | · | · | · | ·
C=CCn1c(SCC(=O)N2CCCC2=O)nc2sc(CC)cc2c1=O | · | 2 | · | 33* | -3 | · | -3

Assay outcomes (PubChem BioAssay)
